Experimental data: ChEMBL document CHEMBL2311288, “Discovery of liver-targeted inhibitors of stearoyl-CoA desaturase (SCD1)” (Bioorg Med Chem Lett, 2013)
pIC50: −log10 of the molar value.

Tests used:
[1] = test system: Mus musculus; experiment: Toxicity in CD-1 mouse assessed as inhibition of fatty acid metabolism measured as lesions in eyes and skin at 30 to 300 mg/kg, po for 2 weeks; type: organism-based; set-up: dose 30-300 mg/kg, route oral; details: in vivo, 336 h
[2] = AUC (0 to 24 hrs) in CD-1 mouse at 100 mg/kg, po; type: ADME, organism-based; set-up: time < 24 hr, dose 100 mg/kg, route oral; details: plasma
Method in brief: (§1)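 Male CD-1 mice received single daily oral gavage doses of 30, 100 or 300 mg/kg for 2 weeks. Plasma drug levels were determined on Day 13, and exposure was expressed as AUC(0–24 h).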

[3] = AUC (0 to 24 hrs) in CD-1 mouse at 300 mg/kg, po; type: ADME, organism-based; set-up: time < 24 hr, dose 300 mg/kg, route oral; details: plasma; method in brief: as §1
[4] = AUC (0 to 24 hrs) in CD-1 mouse at 30 mg/kg, po; type: ADME, organism-based; set-up: time < 24 hr, dose 30 mg/kg, route oral; details: plasma; method in brief: as §1
[5] = test system: Mus musculus; experiment: Toxicity in CD-1 mouse assessed as minimal Leydig cell hyperplasia of the testes at 300 mg/kg, po; type: organism-based, Testis; set-up: dose 300 mg/kg, route oral; details: in vivo
[6] = test system: Mus musculus; experiment: Toxicity in CD-1 mouse assessed as tubular atrophy of the testes up to 300 mg/kg, po; type: organism-based, Testis; set-up: dose 300 mg/kg, route oral; details: in vivo
[7] = test system: Mus musculus; experiment: Toxicity in CD-1 mouse assessed as eyes (corneal degeneration, inflammation) up to 300 mg/kg, po; type: organism-based, Cornea; set-up: dose 300 mg/kg, route oral; details: in vivo
[8] = test system: Mus musculus; experiment: Toxicity in CD-1 mouse assessed as eyelid atrophy of sebaceous gland up to 300 mg/kg, po; type: organism-based; set-up: dose 300 mg/kg, route oral; details: in vivo
[9] = test system: Mus musculus; experiment: Toxicity in CD-1 mouse assessed as skin atrophy of sebaceous gland up to 300 mg/kg, po; type: organism-based; set-up: dose 300 mg/kg, route oral; details: in vivo
[10] = test system: Mus musculus; experiment: Toxicity in CD-1 mouse assessed as atrophy of the harderian and meibomian glands up to 300 mg/kg, po; type: organism-based; set-up: dose 300 mg/kg, route oral; details: in vivo
[11] = test system: Mus musculus; experiment: Toxicity in CD-1 mouse assessed as decrease in relative peri-renal fat weight at 100 to 300 mg/kg, po relative to control; type: organism-based; set-up: dose 100-300 mg/kg, route oral; details: in vivo
[12] = test system: Mus musculus; experiment: Toxicity in CD-1 mouse assessed as decrease in absolute peri-renal fat weight at 100 to 300 mg/kg, po relative to control; type: organism-based; set-up: dose 100-300 mg/kg, route oral; details: in vivo
[13] = test system: Mus musculus; experiment: Toxicity in CD-1 mouse assessed as relative liver weight at 300 mg/kg, po; type: organism-based; set-up: dose 300 mg/kg, route oral; details: in vivo
[14] = test system: Mus musculus; experiment: Toxicity in CD-1 mouse assessed as absolute liver weight at 300 mg/kg, po; type: organism-based; set-up: dose 300 mg/kg, route oral; details: in vivo
[15] = test system: Mus musculus; experiment: Toxicity in CD-1 mouse assessed as relative liver weight at 100 mg/kg, po; type: organism-based; set-up: dose 100 mg/kg, route oral; details: in vivo
[16] = test system: Mus musculus; experiment: Toxicity in CD-1 mouse assessed as absolute liver weight at 100 mg/kg, po; type: organism-based; set-up: dose 100 mg/kg, route oral; details: in vivo
[17] = test system: Mus musculus; experiment: Toxicity in CD-1 mouse assessed as effect on body weight up to 300 mg/kg, po; type: organism-based; set-up: dose 300 mg/kg, route oral; details: in vivo
[18] = test system: Mus musculus; experiment: Toxicity in CD-1 mouse assessed as effect on food consumption up to 300 mg/kg, po; type: organism-based; set-up: dose 300 mg/kg, route oral; details: in vivo
[19] = test system: Mus musculus; experiment: Toxicity in mouse assessed as abnormalities in eyes at 30 mg/kg; type: organism-based; set-up: dose 30 mg/kg; details: in vivo
[20] = Plasma concentration in AKR/J mouse at 30 mg/kg measured after 4 hrs; type: ADME, organism-based; set-up: dose 30 mg/kg
Method in brief: (§2)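 Male AKR/J mice, 7 weeks old (n = 10/group) and fed a 10% kcal low-fat diet, were given oral doses of 1, 3, 10 or 30 mg/kg. Plasma was collected 4 h after dosing, and drug concentration in that plasma was measured.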

[21] = test system: Mus musculus; experiment: Toxicity in mouse assessed as abnormalities in skin at 30 mg/kg; type: organism-based; set-up: dose 30 mg/kg; details: in vivo
[22] = Plasma concentration in AKR/J mouse at 3 mg/kg measured after 4 hrs; type: ADME, organism-based; set-up: dose 3 mg/kg; method in brief: as §2
[23] = Plasma concentration in AKR/J mouse at 10 mg/kg measured after 4 hrs; type: ADME, organism-based; set-up: dose 10 mg/kg; method in brief: as §2
[24] = Plasma concentration in AKR/J mouse at 1 mg/kg measured after 4 hrs; type: ADME, organism-based; set-up: dose 1 mg/kg; method in brief: as §2
[25] = Drug level in liver in rat at 10 mg/kg measured after 6 hrs; type: ADME, organism-based; set-up: dose 10 mg/kg; details: read-out: Drug uptake
Method in brief: (§3)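 Rats were given a single 10 mg/kg dose. Plasma exposure (AUC, Cmax) was determined, and drug concentrations in plasma, brain and liver were measured at 6 h post-dose. The liver/plasma ratio was taken from the 6 h levels.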

[26] = Ratio of drug level in liver to plasma of rat at 10 mg/kg measured after 6 hrs; type: ADME, organism-based; set-up: dose 10 mg/kg; method in brief: as §3
[27] = Cmax in rat at 10 mg/kg; type: ADME, organism-based; set-up: dose 10 mg/kg; details: in vivo; method in brief: as §3
[28] = Plasma concentration in rat at 10 mg/kg measured after 6 hrs; type: ADME, organism-based; set-up: dose 10 mg/kg; method in brief: as §3
[29] = biological target: T1, Acyl-CoA desaturase 1 (Rattus norvegicus, UniProt P07308); experiment: Inhibition of rat SCD1 by rat microsomal assay
T1 sequence (P07308 whole entry): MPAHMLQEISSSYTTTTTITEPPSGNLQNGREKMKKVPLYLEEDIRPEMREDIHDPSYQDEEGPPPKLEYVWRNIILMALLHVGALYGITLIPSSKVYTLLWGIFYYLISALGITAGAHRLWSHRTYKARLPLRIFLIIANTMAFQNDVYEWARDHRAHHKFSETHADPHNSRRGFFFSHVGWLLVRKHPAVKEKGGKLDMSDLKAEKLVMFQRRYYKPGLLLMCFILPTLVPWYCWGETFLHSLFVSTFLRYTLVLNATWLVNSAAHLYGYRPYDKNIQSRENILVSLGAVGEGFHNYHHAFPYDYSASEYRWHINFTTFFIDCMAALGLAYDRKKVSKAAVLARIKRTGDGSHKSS
Method in brief: (§4)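 Microsomal desaturase activity was measured in 100 mM Tris HCl pH 7.3 with 2 mM NADH and [9,10-3H]stearoyl-CoA for 15 min at room temperature. The reaction was stopped on ice with trichloroacetic acid, then passed through activated charcoal, and tritium in the filtrate was counted. Compounds were tested in 2% DMSO final. Percent inhibition = (total−sample)/(total−blank)×100, with the blank set by 10⁻⁴ M of a standard inhibitor.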

[30] = test system: Rattus norvegicus; experiment: AUC in rat at 10 mg/kg; type: ADME, organism-based, Plasma; set-up: dose 10 mg/kg; details: in vivo; method in brief: as §3
[31] = test system: Mus musculus; experiment: Toxicity in CD-1 mouse assessed as meibomian gland (atrophy, squamous metaplasia) up to 300 mg/kg, po; type: organism-based; set-up: dose 300 mg/kg, route oral; details: in vivo
[32] = test system: Mus musculus; experiment: Toxicity in CD-1 mouse assessed as article related testes up to 300 mg/kg, po; type: organism-based, Testis; set-up: dose 300 mg/kg, route oral; details: in vivo
[33] = test system: Mus musculus; experiment: Toxicity in CD-1 mouse assessed as lacrimation up to 300 mg/kg, po; type: organism-based; set-up: dose 300 mg/kg, route oral; details: in vivo
[34] = test system: Mus musculus; experiment: Toxicity in CD-1 mouse assessed as ocular opacity up to 300 mg/kg, po; type: organism-based, Eye; set-up: dose 300 mg/kg, route oral; details: in vivo
[35] = test system: Mus musculus; experiment: Toxicity in CD-1 mouse assessed as swelling of the lips up to 300 mg/kg, po; type: organism-based; set-up: dose 300 mg/kg, route oral; details: in vivo
[36] = test system: Mus musculus; experiment: Toxicity in CD-1 mouse assessed as alopecia up to 300 mg/kg, po; type: organism-based; set-up: dose 300 mg/kg, route oral; details: in vivo
[37] = test system: Mus musculus; experiment: Toxicity in CD-1 mouse assessed as peri-orbital swelling up to 300 mg/kg, po; type: organism-based; set-up: dose 300 mg/kg, route oral; details: in vivo
[38] = biological target: T2, Acyl-CoA desaturase 1 (Mus musculus, UniProt P13516); experiment: Inhibition of mouse SCD1; method in brief: as §4
T2 sequence (P13516 whole entry): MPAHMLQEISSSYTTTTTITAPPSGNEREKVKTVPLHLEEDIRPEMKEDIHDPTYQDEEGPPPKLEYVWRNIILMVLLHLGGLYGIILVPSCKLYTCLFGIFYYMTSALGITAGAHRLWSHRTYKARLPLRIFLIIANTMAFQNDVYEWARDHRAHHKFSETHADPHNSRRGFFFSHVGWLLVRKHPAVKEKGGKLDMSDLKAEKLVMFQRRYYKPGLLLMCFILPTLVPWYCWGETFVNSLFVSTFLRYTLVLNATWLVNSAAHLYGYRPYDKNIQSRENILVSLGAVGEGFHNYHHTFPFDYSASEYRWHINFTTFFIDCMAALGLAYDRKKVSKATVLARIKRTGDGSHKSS

Row | Structure (SMILES) | AUC(0-t) at 24 h [3] | Activity [7] | Activity [8] | Activity [9] | Activity [10] | Activity [19] | concentration at 4 h [20] | Activity [21] | concentration at 6 h [25] | Kp at 6 h [26] | Cmax [27] | concentration at 6 h [28] | pIC50 [29] | AUC [30] | Activity [31] | other results
1 | O=C(O)c1cnc(N2CCC3(CC2)CCN(Cc2cccc(C(F)(F)F)c2)c2ccccc2O3)s1 | 1520 µM·h | Toxic | Toxic | Toxic | Toxic | Non-toxic | 1740 ng/mL | Non-toxic | 19200 ng/g | 56 | 495 ng/g | 345 ng/g | 8.10 | 2308 ng·h/g | Toxic | Activity [1]: Toxic; AUC(0-t) at 24 h [2]: 565 µM·h; AUC(0-t) at 24 h [4]: 114 µM·h; Activity [5]: Toxic; Activity [6]: Toxic; Activity [11]: Toxic; Activity [12]: Toxic; Activity [13]: 33%; Activity [14]: 29%; Activity [15]: 20%; Activity [16]: 19%; Activity [17]: Non-toxic; Activity [18]: Non-toxic; concentration at 4 h [22]: 45 ng/mL; concentration at 4 h [23]: 135 ng/mL; concentration at 4 h [24]: 0.64 ng/mL
2 | CC(=O)NCC(=O)N1CCC2(CC1)CCN(Cc1ccc(C(C)(C)C)cc1)c1ccccc1O2 |  |  |  |  |  |  |  |  | 2670 ng/g | 13 | 1100 ng/g | 210 ng/g | 7.77 | 3464 ng·h/g |  | 
3 | CNC(=O)c1cccc(NC(=O)N2CCC(Oc3ccccc3Cl)CC2)c1 | 216 µM·h | Toxic | Toxic | Toxic | Toxic | Non-toxic | 1780 ng/mL | Non-toxic | 529 ng/g | 8 | 599 ng/g | 66 ng/g | > 8.40 | 1435 ng·h/g | Toxic | Activity [32]: Non-toxic; Activity [33]: Toxic; Activity [34]: Toxic; Activity [35]: Toxic; Activity [36]: Toxic; Activity [37]: Toxic
4 | N#Cc1cnc(N2CCC3(CC2)CCN(Cc2cccc(C(F)(F)F)c2)c2ccccc2O3)s1 |  |  |  |  |  |  |  |  | 1510 ng/g | 20 | 105 ng/g | 72 ng/g | 9.00 | 383 ng·h/g |  | 
5 | CC(=O)NCC(=O)N1CCC2(CC1)CCN(CCC(C)C)c1ccccc1O2 |  |  |  |  |  |  |  |  |  |  |  |  |  |  |  | pIC50 [38]: 5.19
